Results taken from ChEMBL document CHEMBL4689842, “EUbOPEN Chemogenomics Library wave 1” (2021).

Tested on: U2OS
Assay: Multiplex assay against U2OS
Format: toxicity, cell-based
Settings: human
Method in brief: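 Tubulin, mitochondrial-mass and membrane-permeability phenotypes are per cents of healthy-nucleus cells. Cells were gated by CellPathfinder machine learning into Hoechst high-intensity objects or normal cells, normal cells into healthy, pyknosed or fragmented nuclei, and pyknosed cells into mitotic or apoptotic. Before that, live cells stained at seeding with Hoechst33342, BioTracker Green Microtubule Cytoskeleton Dye, MitoTracker Red and Annexin V Alexa Fluor 680 were imaged on a CQ1 microscope at 37°C and 5% CO2 after compound addition.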

[1] = 12 h, 1 µM, compound concentration 1 uM, replicate 1
[2] = 12 h, 1 µM, compound concentration 1 uM, replicate 2
[3] = 12 h, 10 µM, compound concentration 10 uM, replicate 1
[4] = 12 h, 10 µM, compound concentration 10 uM, replicate 2
[5] = 24 h, 1 µM, compound concentration 1 uM, replicate 1
[6] = 24 h, 1 µM, compound concentration 1 uM, replicate 2
[7] = 24 h, 10 µM, compound concentration 10 uM, replicate 1
[8] = 24 h, 10 µM, compound concentration 10 uM, replicate 2
[9] = 48 h, 1 µM, compound concentration 1 uM, replicate 1
[10] = 48 h, 1 µM, compound concentration 1 uM, replicate 2
[11] = 48 h, 10 µM, compound concentration 10 uM, replicate 1
[12] = 48 h, 10 µM, compound concentration 10 uM, replicate 2

Which “Population Apoptotic (%)” value [1] does the source give for `CNc1oc(-c2cccc3ccccc23)nc1C#N` here?
The value was 36%.

And the “Population Fragmented Nuclei (%)” value [1]?
Its value is 22%.

And the “Population Healthy Nuclei (%)” value [1]?
The value was 67%.

What about the “Population Hoechst High Intensity Objects (%)” value [1] of the same molecule?
Its value is 16%.

What about the “Population Membrane Permeable-Phenotype (%)” value [1] of the same molecule?
The value was 10%.

What about the “Population Mitochondria Different-Phenotype (%)” value [1] of the same molecule?
The value was 9%.

And the “Population Mitotic Cells (%)” value [1]?
Its value is 63%.

And the “Population Normal (%)” value [1]?
The value was 83%.

And the “Population Pyknosed Nuclei (%)” value [1]?
Its value is 10%.

What about the “Population Tubulin-Different-Phenotype (%)” value [1] of the same molecule?
Its value is 8%.

And the “Total Cell Count” value [1]?
Its value is 113.

What about the “Population Apoptotic (%)” value [2] of the same molecule?
The value was 0%.

What about the “Population Fragmented Nuclei (%)” value [2] of the same molecule?
The value was 29%.

And the “Population Hoechst High Intensity Objects (%)” value [2]?
Its value is 15%.

And the “Population Membrane Permeable-Phenotype (%)” value [2]?
The value was 3%.

And the “Population Mitochondria Different-Phenotype (%)” value [2]?
The value was 11%.

What about the “Population Mitotic Cells (%)” value [2] of the same molecule?
Its value is 100%.

And the “Population Normal (%)” value [2]?
The value was 84%.

And the “Population Pyknosed Nuclei (%)” value [2]?
Its value is 2%.

What about the “Population Tubulin-Different-Phenotype (%)” value [2] of the same molecule?
Its value is 7%.

What about the “Total Cell Count” value [2] of the same molecule?
The value was 100.

What about the “Population Apoptotic (%)” value [3] of the same molecule?
The value was 86%.

What about the “Population Fragmented Nuclei (%)” value [3] of the same molecule?
The value was 49%.

What about the “Population Healthy Nuclei (%)” value [3] of the same molecule?
The value was 18%.

What about the “Population Hoechst High Intensity Objects (%)” value [3] of the same molecule?
The value was 44%.

What about the “Population Membrane Permeable-Phenotype (%)” value [3] of the same molecule?
The value was 3%.

And the “Population Mitochondria Different-Phenotype (%)” value [3]?
The value was 11%.

What about the “Population Mitotic Cells (%)” value [3] of the same molecule?
The value was 13%.

And the “Population Normal (%)” value [3]?
Its value is 55%.

And the “Population Pyknosed Nuclei (%)” value [3]?
The value was 32%.

And the “Population Tubulin-Different-Phenotype (%)” value [3]?
Its value is 15%.

And the “Total Cell Count” value [3]?
Its value is 259.

What about the “Population Apoptotic (%)” value [4] of the same molecule?
The value was 80%.

What about the “Population Fragmented Nuclei (%)” value [4] of the same molecule?
The value was 55%.

What about the “Population Healthy Nuclei (%)” value [4] of the same molecule?
The value was 16%.

And the “Population Hoechst High Intensity Objects (%)” value [4]?
The value was 46%.

What about the “Population Membrane Permeable-Phenotype (%)” value [4] of the same molecule?
Its value is 1%.

What about the “Population Mitochondria Different-Phenotype (%)” value [4] of the same molecule?
Its value is 3%.

What about the “Population Mitotic Cells (%)” value [4] of the same molecule?
Its value is 19%.

And the “Population Normal (%)” value [4]?
The value was 53%.

What about the “Population Pyknosed Nuclei (%)” value [4] of the same molecule?
Its value is 28%.

And the “Population Tubulin-Different-Phenotype (%)” value [4]?
Its value is 24%.

And the “Total Cell Count” value [4]?
The value was 92.

What about the “Population Apoptotic (%)” value [5] of the same molecule?
Its value is 53%.

And the “Population Fragmented Nuclei (%)” value [5]?
The value was 18%.

What about the “Population Healthy Nuclei (%)” value [5] of the same molecule?
Its value is 75%.

And the “Population Hoechst High Intensity Objects (%)” value [5]?
The value was 17%.

What about the “Population Membrane Permeable-Phenotype (%)” value [5] of the same molecule?
The value was 2%.

And the “Population Mitochondria Different-Phenotype (%)” value [5]?
Its value is 3%.

And the “Population Mitotic Cells (%)” value [5]?
Its value is 46%.

What about the “Population Normal (%)” value [5] of the same molecule?
Its value is 82%.

What about the “Population Pyknosed Nuclei (%)” value [5] of the same molecule?
Its value is 5%.

What about the “Population Tubulin-Different-Phenotype (%)” value [5] of the same molecule?
Its value is 6%.

What about the “Total Cell Count” value [5] of the same molecule?
Its value is 119.

And the “Population Apoptotic (%)” value [6]?
The value was 25%.

And the “Population Fragmented Nuclei (%)” value [6]?
The value was 28%.

What about the “Population Healthy Nuclei (%)” value [6] of the same molecule?
The value was 67%.

And the “Population Hoechst High Intensity Objects (%)” value [6]?
Its value is 6%.

What about the “Population Membrane Permeable-Phenotype (%)” value [6] of the same molecule?
The value was 1%.

What about the “Population Mitochondria Different-Phenotype (%)” value [6] of the same molecule?
Its value is 10%.

What about the “Population Mitotic Cells (%)” value [6] of the same molecule?
Its value is 75%.

What about the “Population Normal (%)” value [6] of the same molecule?
Its value is 93%.

What about the “Population Pyknosed Nuclei (%)” value [6] of the same molecule?
Its value is 3%.

And the “Population Tubulin-Different-Phenotype (%)” value [6]?
Its value is 21%.

And the “Total Cell Count” value [6]?
The value was 113.

And the “Population Apoptotic (%)” value [7]?
The value was 86%.

And the “Population Fragmented Nuclei (%)” value [7]?
The value was 50%.

And the “Population Healthy Nuclei (%)” value [7]?
Its value is 17%.

And the “Population Hoechst High Intensity Objects (%)” value [7]?
Its value is 43%.

What about the “Population Membrane Permeable-Phenotype (%)” value [7] of the same molecule?
Its value is 3%.

What about the “Population Mitochondria Different-Phenotype (%)” value [7] of the same molecule?
The value was 15%.

And the “Population Mitotic Cells (%)” value [7]?
Its value is 13%.

And the “Population Normal (%)” value [7]?
The value was 56%.

What about the “Population Pyknosed Nuclei (%)” value [7] of the same molecule?
The value was 32%.

And the “Population Tubulin-Different-Phenotype (%)” value [7]?
The value was 14%.

And the “Total Cell Count” value [7]?
The value was 352.

What about the “Population Apoptotic (%)” value [8] of the same molecule?
Its value is 81%.

And the “Population Fragmented Nuclei (%)” value [8]?
Its value is 57%.

And the “Population Healthy Nuclei (%)” value [8]?
Its value is 16%.

What about the “Population Hoechst High Intensity Objects (%)” value [8] of the same molecule?
Its value is 44%.

What about the “Population Mitochondria Different-Phenotype (%)” value [8] of the same molecule?
The value was 3%.

What about the “Population Mitotic Cells (%)” value [8] of the same molecule?
The value was 18%.

What about the “Population Normal (%)” value [8] of the same molecule?
The value was 55%.

What about the “Population Pyknosed Nuclei (%)” value [8] of the same molecule?
The value was 25%.

What about the “Population Tubulin-Different-Phenotype (%)” value [8] of the same molecule?
Its value is 26%.

And the “Total Cell Count” value [8]?
Its value is 116.

And the “Population Apoptotic (%)” value [9]?
Its value is 56%.

What about the “Population Fragmented Nuclei (%)” value [9] of the same molecule?
Its value is 16%.

What about the “Population Healthy Nuclei (%)” value [9] of the same molecule?
The value was 79%.

And the “Population Hoechst High Intensity Objects (%)” value [9]?
The value was 14%.

And the “Population Mitochondria Different-Phenotype (%)” value [9]?
Its value is 7%.

What about the “Population Mitotic Cells (%)” value [9] of the same molecule?
The value was 43%.

What about the “Population Normal (%)” value [9] of the same molecule?
Its value is 85%.

What about the “Population Pyknosed Nuclei (%)” value [9] of the same molecule?
Its value is 3%.

What about the “Population Tubulin-Different-Phenotype (%)” value [9] of the same molecule?
Its value is 8%.

And the “Total Cell Count” value [9]?
Its value is 243.

What about the “Population Apoptotic (%)” value [10] of the same molecule?
The value was 0%.

What about the “Population Fragmented Nuclei (%)” value [10] of the same molecule?
Its value is 29%.

What about the “Population Healthy Nuclei (%)” value [10] of the same molecule?
The value was 68%.

What about the “Population Hoechst High Intensity Objects (%)” value [10] of the same molecule?
Its value is 10%.

What about the “Population Membrane Permeable-Phenotype (%)” value [10] of the same molecule?
Its value is 1%.

And the “Population Mitochondria Different-Phenotype (%)” value [10]?
Its value is 8%.

And the “Population Mitotic Cells (%)” value [10]?
Its value is 100%.

And the “Population Normal (%)” value [10]?
The value was 89%.

And the “Population Pyknosed Nuclei (%)” value [10]?
The value was 2%.

What about the “Population Tubulin-Different-Phenotype (%)” value [10] of the same molecule?
The value was 19%.

What about the “Total Cell Count” value [10] of the same molecule?
Its value is 155.

What about the “Population Apoptotic (%)” value [11] of the same molecule?
The value was 87%.

What about the “Population Fragmented Nuclei (%)” value [11] of the same molecule?
Its value is 53%.

What about the “Population Healthy Nuclei (%)” value [11] of the same molecule?
The value was 18%.

What about the “Population Hoechst High Intensity Objects (%)” value [11] of the same molecule?
The value was 43%.

And the “Population Membrane Permeable-Phenotype (%)” value [11]?
Its value is 3%.

What about the “Population Mitochondria Different-Phenotype (%)” value [11] of the same molecule?
Its value is 12%.

And the “Population Mitotic Cells (%)” value [11]?
Its value is 12%.

What about the “Population Normal (%)” value [11] of the same molecule?
The value was 56%.

What about the “Population Pyknosed Nuclei (%)” value [11] of the same molecule?
The value was 27%.

And the “Population Tubulin-Different-Phenotype (%)” value [11]?
The value was 17%.

And the “Total Cell Count” value [11]?
Its value is 525.

And the “Population Apoptotic (%)” value [12]?
Its value is 81%.

And the “Population Fragmented Nuclei (%)” value [12]?
The value was 57%.

What about the “Population Healthy Nuclei (%)” value [12] of the same molecule?
Its value is 14%.

And the “Population Mitochondria Different-Phenotype (%)” value [12]?
Its value is 5%.

And the “Population Mitotic Cells (%)” value [12]?
Its value is 18%.

What about the “Population Tubulin-Different-Phenotype (%)” value [12] of the same molecule?
Its value is 26%.

And the “Total Cell Count” value [12]?
The value was 168.
